Molecules are shown by their SMILES. Calls of active or inactive are those of the source. The rule behind the calls is not given here.

The test system of data set [1] is HeLa. Kind of data set: Cytotoxicity against human HeLa cells at 1 to 200 uM after 24 hrs by MTS proliferation assay. Type of data set: cell-based. In outline:
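HeLa cells were seeded at 1 × 10^4 per well in complete medium for 24 h. They were then exposed to vehicle (0.1% DMSO) or 0–200 μM compound for 24 h. Proliferation was read with a CellTiter 96 Aqueous non-radioactive (MTS-type) assay.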
(Tetrazolium assays rely on reduction of a dye to a coloured formazan, in cell work by metabolically active cells.)

Data set [2] concerns the target TGF-beta receptor type-2 (Homo sapiens) (UniProt P37173). Nature of the data set: Displacement of biotinylated TGF-beta1 from human TGF-beta type 2 receptor at 100 uM after 1 hr by avidin-FITC-based flow cytometry. In short, it runs like this: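 HeLa cells were incubated 1 h with 0.1% DMSO or 100 μM compound in the presence of biotinylated TGF-β1. Bound ligand was detected with avidin-FITC and fluorescence intensity read by flow cytometry.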
On the technique in general: A flow cytometer gives signals particle by particle.

Data set [3] deals with HeLa. Kind of data set: Antagonist activity at human TGF-beta receptor in HeLa cells assessed as reduction in TGF-beta1-induced p21 expression at 100 uM after 24 hrs by Western blot analysis. Type of data set: functional, cell-based. In short, it runs like this:
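Starved HeLa cells exposed to vehicle (0.1% DMSO) or 100 μM compound for 24 h, with or without TGF-β1. Lysates were denatured at 95°C and separated on 7.5% SDS gels. PVDF blots were probed with anti-p21 (1:1000) and read by enhanced chemiluminescence.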

Data set [4] addresses TGF-beta receptor type-2 (Homo sapiens) (UniProt P37173). Kind of data set: Inhibition of TGF-beta1 induced TGF-beta type 2 receptor dimerization in human HeLa cells at 100 uM after 1 hr by single-molecule fluorescence microscopy. It is filed as cell-based. In short, it runs like this:
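HeLa cells were transfected for 4 h with TβRII-GFP plasmid (0.2 μg/mL) to give low expression. They were given 0.1% DMSO or 100 μM compound for 1 h, then 15 min with 10 ng/mL TGF-β1 where stimulated. Live-cell TIRF imaging used 488-nm excitation at 10 Hz for 200 frames. Spot intensities were fitted with Gaussians to give monomer/dimer fractions; purified GFP served as monomer reference.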

Data set [5] has as its system HeLa. Kind of data set: Antimigratory activity against human HeLa cells assessed as inhibition of TGF-beta1-induced cell migration at 100 uM after 24 hrs by scratch motility assay. It is filed as functional, cell-based. In outline: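 Confluent HeLa monolayers (1 × 10^6 cells/well), starved 24 h, were scratched with a pipette tip and washed. They then received 0.1% DMSO or 100 μM compound ± TGF-β1 for 24 h. Cells in five random fields of the scratch were counted and averaged per field.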

The subject of data set [6] is HeLa. Kind of data set: Antagonist activity at human TGF-beta receptor in HeLa cells assessed as reduction in TGF-beta1-induced Smad3 phosphorylation at 100 uM after 1 hr by Western blot analysis. Type of data set: functional, cell-based. In short, it runs like this:
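Starved HeLa cells given 0.1% DMSO vehicle or 100 μM compound for 1 h, with or without TGF-β1. Lysates in Laemmli buffer were denatured 10 min at 95°C and run on 7.5% SDS gels, then transferred to PVDF. Blots were probed with p-Smad3 and Smad3 antibodies (1:1000) and detected by ECL.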

Data set [7] deals with TGF-beta receptor type-2 (Homo sapiens) (UniProt P37173). Nature of the data set: Inhibition of TGF-beta1 induced TGF-beta type 2 receptor dimerization in human HeLa cells assessed as receptor dimers by bleaching-step counting assay (reference value: 39.9 +/- 2.5%). Type of data set: cell-based. The arrangement: scale not given: the % may be the effect or the level left.

Data set [8] relates to HeLa. Kind of data set: Antimigratory activity against human HeLa cells assessed as inhibition of TGF-beta1-induced cell invasion across collagen matrix at 100 uM after 24 hr by collagen-based cell Invasion assay.
In data set [9] the test system is HeLa. Nature of the data set: Antagonist activity at human TGF-beta receptor in HeLa cells assessed as suppression of nuclear translocation of Smad3 at 100 uM after 1 hr by immunofluorescence imaging. It is filed as functional, cell-based. In short, it runs like this: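 HeLa cells were grown 24 h, then serum-starved 24 h and treated 1 h with 0.1% DMSO or 100 μM compound, ± TGF-β1. Cells were fixed in 4% paraformaldehyde, permeabilized with 0.1% Triton X-100 and blocked with 1% BSA/PBST. Staining used anti-Smad3 (1:200, overnight) and Alexa 488 secondary (1:500), imaged by confocal microscopy.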

Chain of TGF-beta receptor type-2 (Homo sapiens) (P37173 whole entry): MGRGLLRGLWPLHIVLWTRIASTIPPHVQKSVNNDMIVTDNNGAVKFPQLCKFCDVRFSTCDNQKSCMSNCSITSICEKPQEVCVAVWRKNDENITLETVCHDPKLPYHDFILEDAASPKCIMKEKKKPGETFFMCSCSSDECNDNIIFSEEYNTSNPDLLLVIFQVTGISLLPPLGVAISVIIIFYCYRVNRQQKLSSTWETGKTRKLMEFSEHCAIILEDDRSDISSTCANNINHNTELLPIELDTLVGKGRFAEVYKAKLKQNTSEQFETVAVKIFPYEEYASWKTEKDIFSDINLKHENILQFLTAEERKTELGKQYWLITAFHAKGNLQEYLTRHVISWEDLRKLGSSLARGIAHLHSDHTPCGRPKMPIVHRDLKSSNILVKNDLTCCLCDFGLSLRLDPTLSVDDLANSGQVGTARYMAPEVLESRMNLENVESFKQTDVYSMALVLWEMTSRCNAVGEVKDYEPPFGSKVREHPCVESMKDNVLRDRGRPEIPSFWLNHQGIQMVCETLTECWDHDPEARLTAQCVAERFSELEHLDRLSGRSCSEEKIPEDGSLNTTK

By inhibition is commonly meant the drop in the measured response relative to a control, in per cent. Consider `COc1ccc([C@@H]2CC(=O)c3c(O)cc(O)cc3O2)cc1O` [HESPERETIN], for which the figures for the Activity entry in data set [1] and in data set [7] were “Non-toxic” and 19.5%, respectively. Further, in data set [2], the outcome was Active. Besides, the inhibition entry in data set [3], in data set [5], in data set [6], in data set [8] and in data set [9] was “Active” in each case. Also, in data set [4], the inhibition turned out to be 19.9%.

Values taken from ChEMBL document CHEMBL2203206, “Hesperetin: an inhibitor of the transforming growth factor-β (TGF-β) signaling pathway” (Eur J Med Chem, 2012).
